Data from ChEMBL document CHEMBL1145971, “Design and synthesis of the potent, orally available, brain-penetrable arylpyrazole class of neuropeptide Y5 receptor antagonists” (J Med Chem, 2003).

What was measured:
[1] = molecular target: T1, Neuropeptide Y receptor type 5 (Homo sapiens, UniProt Q15761); assay: Inhibition of [125I]PYY binding human recombinant Neuropeptide Y receptor type 5 in LMtk-cells
T1 sequence (Q15761 whole entry): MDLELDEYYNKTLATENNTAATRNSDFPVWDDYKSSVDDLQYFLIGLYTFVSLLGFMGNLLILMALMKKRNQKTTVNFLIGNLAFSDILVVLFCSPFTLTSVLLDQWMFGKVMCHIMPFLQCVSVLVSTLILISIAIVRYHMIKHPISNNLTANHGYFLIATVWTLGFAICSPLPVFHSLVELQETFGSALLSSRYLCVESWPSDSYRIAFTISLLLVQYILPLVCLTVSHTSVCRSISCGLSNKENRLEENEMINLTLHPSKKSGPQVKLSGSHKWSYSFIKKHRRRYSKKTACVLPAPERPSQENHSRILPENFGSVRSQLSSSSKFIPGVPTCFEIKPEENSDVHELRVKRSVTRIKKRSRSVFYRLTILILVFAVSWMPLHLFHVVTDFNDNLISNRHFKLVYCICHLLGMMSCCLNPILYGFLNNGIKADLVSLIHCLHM
Summary of the method: (§1)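 Radioligand displacement used [125I]PYY on human recombinant Y5 receptors expressed in LMtk- cells. Values are mean ± SE, n = 3.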

[2] = molecular target: T1, Neuropeptide Y receptor type 5; assay: Inhibition of [125I]PYY binding to human recombinant Neuropeptide Y receptor type 5 in LMtk-cells; summary of the method: as §1
[3] = molecular target: T1, Neuropeptide Y receptor type 5; assay: Antagonistic activity of compound was determined by its ability to inhibit NPY induced [Ca2+]i increases in CHO cells which expressed the recombinant human Neuropeptide Y receptor type 5; type: functional, cell-based
Summary of the method: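 Human recombinant Y5 receptor co-expressed with Gqi5 in CHO cells. Cells were stimulated with 100 nM NPY and inhibition of the intracellular Ca2+ rise was measured. IC50 is given as mean ± SE, n = 3.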

[4] = The concentration in brain was determined in SD rats at 2 hr after peroral administration of 10 mg/kg; type: ADME, organism-based; set-up: dose 10 mg/kg, route oral; conditions: Sprague-Dawley, rat, po
[5] = Time required for peak plasma concentration was determined for compound in SD rats when administered perorally at 10 mg/kg; type: ADME, organism-based; set-up: dose 10 mg/kg, route oral; conditions: Sprague-Dawley, rat, po
Summary of the method: (§2)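 Pharmacokinetics in SD rats: intravenous dose 1 mg/kg and oral dose 10 mg/kg. Parameters derived from plasma levels were t1/2, Vdss and CLtot (iv), and t1/2, Tmax, Cmax and F (po).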

[6] = Bioavailability was determined for compound in SD rats when administered perorally at 10 mg/kg; type: ADME, organism-based; conditions: Sprague-Dawley, rat, in vivo, po, read-out: Fmean; summary of the method: as §2
[7] = tested on: Rattus norvegicus; assay: Peak plasma concentration was determined for compound in SD rats when administered perorally at 10 mg/kg; type: ADME, organism-based; set-up: dose 10 mg/kg, route oral; conditions: in vivo, po; summary of the method: as §2
[8] = Half life (10 mg/kg) was determined in SD rats when administered perorally; type: ADME, organism-based; conditions: Sprague-Dawley, rat, in vivo, po; summary of the method: as §2
[9] = Half life (1 mg/kg) was determined in SD rats when administered intravenously; type: ADME, organism-based; conditions: Sprague-Dawley, rat, in vivo, iv; summary of the method: as §2
[10] = Total body clearance was determined in SD rats when administered intravenously, at 1 mg/kg compound dosage; type: ADME, organism-based; set-up: dose 1 mg/kg, route intravenous; conditions: Sprague-Dawley, rat, in vivo, iv, read-out: CLtotal; summary of the method: as §2
[11] = Volume of distribution was determined in SD rats when administered intravenously, at 1 mg/kg compound dosage; type: ADME, organism-based; set-up: dose 1 mg/kg, route intravenous; conditions: Sprague-Dawley, rat, in vivo, iv, read-out: Vdss; summary of the method: as §2

Compound | IC50 [1] | Ki [2] | other results
O=C(O)CCc1cccc(CC(=O)Nc2cc(-c3ccc(Cl)cc3)n[nH]2)c1 | 16.3 nM | 16 nM | –
O=C(Cc1cccc2ccccc12)Nc1cc(-c2ccc(Cl)cc2)n[nH]1 | 317 nM | – | –
O=C(Nc1cc(-c2ccc(Cl)cc2)n[nH]1)c1ccc(-c2ccccc2)cc1 | > 1000 nM | – | –
O=C(Nc1cc(-c2ccc(Cl)cc2)n[nH]1)c1cccc2ccccc12 | > 1000 nM | – | –
O=C(CCCc1ccccc1)Nc1cc(-c2ccc(Cl)cc2)n[nH]1 | 443 nM | – | –
O=C(CCc1ccccc1)Nc1cc(-c2ccc(Cl)cc2)n[nH]1 | > 1000 nM | – | –
O=C(Cc1ccc2ccccc2c1)Nc1cc(-c2ccc(Cl)cc2)n[nH]1 | 47 nM | – | –
O=C(Nc1cc(-c2ccc(Cl)cc2)n[nH]1)c1ccc2ccccc2c1 | > 1000 nM | – | –
O=C(Nc1cc(-c2ccncc2)[nH]n1)C1Cc2ccc3ccccc3c2C1 (racemic) | – | 10 nM | –
COc1ccc(-c2cc(NC(=O)Cc3ccc4ccccc4c3)[nH]n2)cc1OC | – | 8.3 nM | –
O=C(Cc1ccccc1)Nc1cc(-c2ccc(Cl)cc2)n[nH]1 | 803 nM | – | –

More lines, main results first:

IC50 [1] | Ki [2] | Compound | other results
> 1000 nM | – | O=C(Nc1cc(-c2ccc(Cl)cc2)n[nH]1)c1ccccc1 | –
– | 25 nM | CCc1cc(-c2cc(NC(=O)C3Cc4ccc5ccccc5c4C3)[nH]n2)ccn1 (stereo in doubt; (+)-7) | IC50 [3]: 28 nM
– | 3.5 nM | CCc1cc(-c2cc(NC(=O)C3Cc4ccc5ccccc5c4C3)[nH]n2)ccn1 (stereo in doubt; (-)-7) | concentration at 2 h [4]: 450 nM; Tmax [5]: 2 h; bioavailability [6]: 70%; Cmax [7]: 5000 nM; half-life [8]: 1.9 h; half-life [9]: 0.88 h; clearance [10]: 9.52 mL/min/kg; IC50 [3]: 14 nM; Vd [11]: 0.62 L/kg
– | 260 nM | O=C(Nc1cc(-c2ccccc2)[nH]n1)C1Cc2ccccc2C1 | –
– | 33 nM | COc1ccc(-c2cc(NC(=O)C3Cc4ccccc4C3)[nH]n2)cc1OC | –
– | 2.8 nM | COc1ccc(-c2cc(NC(=O)C3Cc4ccc5ccccc5c4C3)[nH]n2)cc1OC (racemic) | –
– | 120 nM | O=C(Nc1cc(-c2cccc(Cl)c2)n[nH]1)C1Cc2ccccc2C1 | –
– | 92 nM | CC(C)Oc1ccc(-c2cc(NC(=O)C3Cc4ccccc4C3)[nH]n2)cc1 | –
– | 7.3 nM | CCc1cc(-c2cc(NC(=O)C3Cc4ccc5ccccc5c4C3)[nH]n2)ccn1 (racemic) | –
– | 450 nM | O=C(Nc1cc(-c2ccccc2Cl)n[nH]1)C1Cc2ccccc2C1 | –
– | 62 nM | COc1ccc(-c2cc(NC(=O)C3Cc4ccccc4C3)[nH]n2)cc1 | –
– | 80 nM | Cc1ccc(-c2cc(NC(=O)C3Cc4ccccc4C3)[nH]n2)cc1 | –
– | 59 nM | O=C(Nc1cc(-c2ccc(Cl)cc2)n[nH]1)C1Cc2ccccc2C1 | –
